Results pooled from the literature.
Compare with care: the assays were run in different laboratories.
SLC6A4: Sodium-dependent serotonin transporter (SLC6A4, Homo sapiens, UniProt P31645)
rep papain-like protease: Replicase polyprotein 1ab, papain-like protease (rep, Porcine epidemic diarrhea virus, UniProt P0C6Y4)

Compound | target | read-out | mode | technique | endpoint | result
O=C(NCc1ccc(Br)cc1)c1c[nH]c(-c2n[nH]c3ncccc23)c1 | E3 ubiquitin-protein ligase NEDD4 (Homo sapiens, UniProt P46934) | binding |  | MST | Kd | 0.0439 µM
N#CC[C@@]12C[C@@H]1[C@@H](n1cnc3c(NCCCCCCc4ccccc4)nc(I)nc31)[C@H](O)[C@@H]2O | SLC6A4 | ligand displacement |  | radioligand | Ki | 4.4 µM
Cc1cc2[nH]cc(C(=O)O)c(=O)n2n1 | Peptidyl-prolyl cis-trans isomerase F, mitochondrial (PPIF, Homo sapiens, UniProt P30405) | binding |  | SPR | Kd | > 20000 µM
OC[C@@H]1O[C@@H](OC[C@H]2O[C@@H](OC/C=C/c3ccccc3)[C@H](O)[C@@H](O)[C@@H]2O)[C@H](O)[C@H]1O | POU domain, class 3, transcription factor 3 (Homo sapiens, UniProt P20264) | binding |  | SPR | Kd | 7.57 µM
O=C1CCC(N2Cc3cc(-c4cc5ccccc5cn4)ccc3C2=O)C(=O)N1 (stereo not drawn) | WEE1/CRBN (Homo sapiens, UniProt P30291+Q96SW2) | protein level | degrader |  | DC50 | 43 nM
O=C(NCc1cc(O)c(O)c(Br)c1)c1ccc(Cl)s1 | rep papain-like protease | enzyme activity | inhibitor | FRET | IC50 | 2.73 µM
CC(C)C[C@H](NC(=O)[C@@H](N)[C@@H](C)O)C(=O)N[C@@H](CCC(N)=O)C(=O)N1CCC[C@H]1C(=O)N1CCC[C@H]1C(=O)N[C@@H](C)C(=O)N[C@@H](CO)C(=O)N[C@@H](CO)C(=O)N[C@@H](CCCNC(=N)N)C(=O)N[C@@H](CCCNC(=N)N)C(=O)N[C@@H](CCCNC(=N)N)C(=O)N[C@@H](Cc1c[nH]cn1)C(=O)N[C@@H](Cc1ccccc1)C(=O)N[C@@H](Cc1c[nH]cn1)C(=O)N[C@@H](Cc1c[nH]cn1)C(=O)N[C@@H](C)C(=O)N[C@@H](CC(C)C)C(=O)N1CCC[C@H]1C(=O)N1CCC[C@H]1C(=O)N[C@@H](C)C(=O)N[C@@H](CCCNC(=N)N)C(=O)O | C3a anaphylatoxin chemotactic receptor (C3AR1, Homo sapiens, UniProt Q16581) | β-arrestin recruitment | agonist |  | EC50 | 653 nM
O=C(NCc1cc(O)c(O)c(Br)c1)c1ccc(OC(F)(F)F)cc1 | rep papain-like protease | enzyme activity | inhibitor | FRET | IC50 | 9.96 µM
CCOC(=O)[C@@]12C[C@@H]1[C@@H](n1cnc3c(NCCCCCCc4ccccc4)nc(I)nc31)[C@H](O)[C@@H]2O | SLC6A4 | ligand displacement |  | radioligand | Ki | 4.6 µM
